Screening results: PubChem BioAssay, several laboratories
Hits are enriched below; roughly 2.9% of the tested compounds scored in any of these assays.
CRFBP-R2 block – antagonists of CRF-binding protein/CRF-R2 receptor complex | HEK293 CRF-R2/CRF-BP, CRF-induced calcium fluorescence | inhibition, % at 11.8 µM | 0.59% of 350,000 active | AID 588475;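 active = inhibition of the ligand-induced calcium signal above about 50% at the single tested concentration, limit read from the data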
NRP1-CendR mod – alters CendR peptide binding to human NRP-1; FAM-RPARPAR peptide binding to NRP-1, fluorescence polarization; inhibition, % at 25 µM; 0.85% of 360,000 active;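 active = inhibition or corrected inhibition above about 18%, plus a signal ratio from 0.5 to 1.5, limit read from the data, passing the limit was not always enough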
CRFBP-R2 agonist – agonists of human CRF-binding protein/CRF-R2 receptor complex | activation, % at 13.2 µM | 0.46% of 350,000 active | HEK293 CRF-R2/CRF-BP, calcium dye fluorescence (FLIPR); percent of saturating CRF peptide response | AID 588473;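 active = activation of at least 50%, plus an integration ratio under a set limit after plate pattern correction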
KLK7 zymogen act – activators of human kallikrein-7 zymogen; purified proKLK7, EDANS-DABCYL substrate fluorescence; 100% is mature enzyme control, 0% vehicle; activation, % at 7 µM; AID 652039; 0.9% of 370,000 active;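 active = activation above the mean of all tested compounds plus 3 SD, computed per campaign excluding outliers beyond control limits, cut at about 13% in these data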
Target sequence (P49862 whole entry, looked up): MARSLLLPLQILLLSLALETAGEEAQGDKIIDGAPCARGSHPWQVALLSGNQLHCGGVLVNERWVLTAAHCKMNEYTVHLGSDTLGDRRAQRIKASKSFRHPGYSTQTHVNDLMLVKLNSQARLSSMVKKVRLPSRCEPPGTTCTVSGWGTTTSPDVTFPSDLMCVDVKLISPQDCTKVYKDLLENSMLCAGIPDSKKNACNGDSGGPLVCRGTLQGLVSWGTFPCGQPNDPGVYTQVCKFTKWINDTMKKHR
DDE Tn6 FP inh – DD(E)-Tn6 binding inhibition, primary FP screen. P02675. inhibition, % at 8.3 µM. Fibrin DD(E) TRITC-Tn6 fluorescence polarization displacement. 0.21% of 370,000 active;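 active = inhibition above a per-campaign cutoff: mean of compounds within control limits plus 3 SD, cut at about 15% in these data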
Target sequence (P02675 whole entry, looked up): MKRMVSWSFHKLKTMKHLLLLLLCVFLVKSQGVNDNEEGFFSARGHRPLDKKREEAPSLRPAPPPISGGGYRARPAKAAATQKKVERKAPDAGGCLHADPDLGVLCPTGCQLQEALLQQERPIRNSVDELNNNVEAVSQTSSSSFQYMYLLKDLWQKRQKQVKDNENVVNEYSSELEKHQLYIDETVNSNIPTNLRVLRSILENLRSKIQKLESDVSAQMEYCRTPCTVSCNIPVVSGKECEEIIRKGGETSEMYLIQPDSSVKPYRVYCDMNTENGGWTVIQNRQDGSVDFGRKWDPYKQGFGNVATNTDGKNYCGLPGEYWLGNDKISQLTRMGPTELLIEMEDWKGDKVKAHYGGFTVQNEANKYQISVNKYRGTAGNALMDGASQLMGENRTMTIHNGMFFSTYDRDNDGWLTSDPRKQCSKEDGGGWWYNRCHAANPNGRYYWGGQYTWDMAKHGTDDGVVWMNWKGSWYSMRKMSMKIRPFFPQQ
DDE Tn7 FP inh – inhibitors of Tn7 peptide binding to human fibrin DD(E). inhibition, % at 8.3 µM. 0.13% of 370,000 active. FP displacement of FITC-Tn7 peptide from fibrin DD(E); 0% = median of compound wells per plate. AID 720508;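 active = inhibition above the mean of compounds falling within the control limits plus 3 SD of them, cut at about 14% in these data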
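Also added: labelled Tn7 tracer, 0.1 µM; Assay system: human fibrin DD(E) protein; Amount: 2 µM fibrin DD(E); Schedule: 10 min compound pre-incubation, 3 h probe incubation at room temperature; Repeats: one replicate per compound; Read-out basis: percent inhibition; Measured by: fluorescence polarization of the labelled Tn7 tracer.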
proKLK7 act conf – proKLK7 activation, confirmation; shares compounds with KLK7 zymogen act; purified proKLK7, EDANS-DABCYL substrate fluorescence; scaled: vehicle 0, mature enzyme 100; activation, % at 7 µM; 68% of 3,200 active;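 active = activation, as change over the incubation, above the mean of all tested compounds plus 3 SD, cut at about 13% in these data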
EDANS-DABCYL int – fluorescence interference counter-screen for KLK7 activators; activation, % at 7 µM; 80% of 3,200 active; shares compounds with KLK7 zymogen act; EDANS-DABCYL substrate fluorescence interference, no enzyme, 4 h; solvent 0%, active enzyme control 100%;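 active = activation above the all-compound mean plus 3 SD, ignoring values outside control-based bounds, cut at about 4.8% in these data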;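 note: value is the 4 h activation minus the activation read at time zero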
EDANS interf – counter-screen for kallikrein-7 activators: EDANS-DABCYL interference, dose response. shares compounds with KLK7 zymogen act. AID 720493. 20% of 250 active. EDANS-DABCYL peptide fluorescence interference, no enzyme. EC50, µM;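 active = compounds that raise the fluorescence signal in this interference counterscreen, with EC50 at or below 10 µM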;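 note: intact quenched peptide substrate alone read at 355 nm excitation and 520 nm emission; signal is fluorescence gain from T0 to T4 after four hours at room temperature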
Of the large screens only hits and unclear results are named; the others gave an inactive call (follow-up assays come after a bar, where shown).

CC1(C(=O)NS(=O)(=O)c2ccccc2)CCN1C(=O)CCc1ccccc1 (stereo not drawn)	none (no result: CRFBP-R2 block, CRFBP-R2 agonist)
COc1ccccc1N1N=C(C(=O)c2ccccc2)C2C(=O)N(c3ccc(Br)cc3)C(=O)C21 (stereo not drawn)	none
CCC(SC1=N/C(=C/c2ccccc2OC)C(=O)N1c1ccccc1)C(=O)Nc1cc(C)on1 (stereo not drawn)	KLK7 zymogen act 39 | proKLK7 act conf inactive | EDANS-DABCYL int inactive
O=C(OCC(=O)N1CCN(c2ccccc2)CC1)c1ccc2ccccc2n1	none
O=C(Oc1cc2oc(=O)c3c(c2cc1Cl)CCCC3)c1ccco1	KLK7 zymogen act 55 | proKLK7 act conf 397 | EDANS-DABCYL int 406
Cc1cc(C)cc(Oc2coc3c(CN(C)C)c(O)ccc3c2=O)c1	KLK7 zymogen act 71 | proKLK7 act conf 69 | EDANS-DABCYL int 80
C[C@H](O)[C@@H]1C(=O)N2CCc3c([nH]c4cccc(-c5ccccc5)c34)[C@@H]2C[C@@H]1N(C)C(=O)Nc1ccccc1	none (no result: CRFBP-R2 block, NRP1-CendR mod, CRFBP-R2 agonist)
CCc1c(C)c2cc(Cl)c(O)c(CN3CCCC3)c2oc1=O	KLK7 zymogen act 37.0 | proKLK7 act conf 67.9 | EDANS-DABCYL int 68.7
Cc1ccc(NN2C(=O)C=C(c3ccc(Cl)cc3)C2=O)cc1	CRFBP-R2 agonist 61.3
COc1ccccc1Oc1c(C)oc2c(CN3CCN(C)CC3)c(O)ccc2c1=O	KLK7 zymogen act 77 (no result: CRFBP-R2 block, NRP1-CendR mod, CRFBP-R2 agonist) | proKLK7 act conf 69 | EDANS-DABCYL int 76
CC(C)(C)c1nnc(NC(=O)Nc2ccc(Cl)cc2)s1	none
O=[N+]([O-])c1ccc(CN2CCOCCOCCN(Cc3ccc([N+](=O)[O-])cc3Cl)CCOCC2)c(Cl)c1	none (no result: CRFBP-R2 block, NRP1-CendR mod, CRFBP-R2 agonist, KLK7 zymogen act)
COc1ccc(-c2cc(C(F)F)n3ncc(C(=O)N4CCc5ccccc54)c3n2)cc1	none
COC(=O)C[C@H]1CC[C@@H]2[C@H](COc3ccc(NC(=O)C(C)C)cc3C(=O)N2C)O1	none (no result: CRFBP-R2 block, NRP1-CendR mod, CRFBP-R2 agonist)
CCOC(=O)Cn1cc(CN2CCS(=O)(=O)N(Cc3ccc(C)cc3)C(C(=O)OC)C2)nn1 (stereo not drawn)	none (no result: CRFBP-R2 block, NRP1-CendR mod, CRFBP-R2 agonist)
C/C(=N\NC(=O)c1ccc(NS(=O)(=O)c2cccs2)cc1)c1ccncc1	none
CCN(CC)C(=O)CN1C(=O)C2CCCCN2C(=O)c2ccccc21 (stereo not drawn)	none (no result: CRFBP-R2 block, NRP1-CendR mod, CRFBP-R2 agonist)
COc1ccc(OC)c(S(=O)(=O)N2CCCCC2C(=O)N2CCN(c3ccccc3F)CC2)c1 (stereo not drawn)	none (no result: CRFBP-R2 block, NRP1-CendR mod, CRFBP-R2 agonist)
Cc1nn(-c2ccccc2)c2c1cc1c(=O)n(C)c(=O)nc-1n2-c1ccccc1F	KLK7 zymogen act 13.2 | proKLK7 act conf 18.1 | EDANS-DABCYL int 9.1 | EDANS interf inactive
CCCc1cc(=O)oc2c(CN3CCN(C)CC3)c(O)c(Cl)cc12	KLK7 zymogen act 59.5 | proKLK7 act conf 70.6 | EDANS-DABCYL int 76.5
COc1ccc(-c2cc(C(F)F)n3ncc(C(=O)n4ccnc4C)c3n2)cc1	KLK7 zymogen act 13 | proKLK7 act conf 169 | EDANS-DABCYL int 167
O=C(Nc1ccc(-c2cn3ccsc3n2)cc1)c1ccc(F)c(S(=O)(=O)N2CCOCC2)c1	KLK7 zymogen act 18 | proKLK7 act conf inactive | EDANS-DABCYL int 6.1
CN(C)CCNC(=O)c1ccc2c(c1)N(Cc1ccc(F)cc1)CCS2	KLK7 zymogen act 61.5 | proKLK7 act conf inactive | EDANS-DABCYL int inactive
Cc1cccc(NC(=O)c2c([N+](=O)[O-])cnn2C)c1	none
CCOC(=O)C1(Cc2ccccc2)NC(c2ccccc2F)C2C(=O)N(CC)C(=O)C21 (stereo not drawn)	NRP1-CendR mod 19
CCOC(=O)Nc1ccc2c(c1)[C@]1(CC(=O)N(CC(C)C)C1c1ccccc1)C(=O)N2C (stereo partly drawn)	none (no result: CRFBP-R2 block, NRP1-CendR mod, CRFBP-R2 agonist)
COC(=O)[C@]12C[C@H](CC(=O)NCc3ccc(C)o3)C(=O)N(Cc3cccc4ccccc34)C1=C[C@H](C(C)(C)C)O[C@@H]2C	none (no result: CRFBP-R2 block, NRP1-CendR mod, CRFBP-R2 agonist)
O=C(NCc1ccc(Cl)cc1)OCCN1C(=O)CCC12CCC(c1ccccc1)CC2 (stereo not drawn)	none (no result: CRFBP-R2 block, NRP1-CendR mod, CRFBP-R2 agonist)
COc1cccc(NC(=O)NNC(=O)CCc2ccc(O)c(O)c2)c1	KLK7 zymogen act 19.1 | proKLK7 act conf 13.3 | EDANS-DABCYL int 16.3
CC(c1ccccc1)N1CC[C@H]2C=CC[C@@H](C(=O)Nc3cccc(Cl)c3)[C@H]2C1=O (stereo partly drawn)	none (no result: CRFBP-R2 block, NRP1-CendR mod, CRFBP-R2 agonist, KLK7 zymogen act)
Cc1ccc(-c2nc(C3CCCN(S(=O)(=O)c4ccccc4)C3)no2)cc1 (stereo not drawn)	none (no result: CRFBP-R2 block, NRP1-CendR mod, CRFBP-R2 agonist)
CCOC(=O)C1=CCN(S(=O)(=O)c2ccc(Br)cc2)C1c1cccc(Br)c1 (stereo not drawn)	none (no result: CRFBP-R2 block, NRP1-CendR mod, CRFBP-R2 agonist)
CC[C@H](NC(=O)[C@@H](Cc1ccccc1)NC(=O)[C@H]1O[C@@H](n2cnc3c(=O)[nH]c(N)nc32)[C@H](O)[C@@H]1O)c1ccccc1	none (no result: CRFBP-R2 block, NRP1-CendR mod, CRFBP-R2 agonist)
CC12CCC(=O)N1c1c(sc3nc(N4CCOCC4)c4c(c13)CCCC4)C(=O)N2 (stereo not drawn)	KLK7 zymogen act 20 | proKLK7 act conf 69 | EDANS-DABCYL int 68
C[C@@H]1ON(C)[C@H]2C[C@H]3c4[nH]c5c(-c6cc(Cl)cc(Cl)c6)cccc5c4CCN3C(=O)[C@@H]12	none (no result: CRFBP-R2 block, NRP1-CendR mod, CRFBP-R2 agonist)
CC(=O)c1ccc(-c2nc3ccccc3n2C)o1	KLK7 zymogen act 66.6 | proKLK7 act conf 56.7 | EDANS-DABCYL int 58.8
C=CCOC(=O)N[C@@H](c1coc2ccccc2c1=O)[C@@H](C)/C=C/CC(=O)OC	none (no result: CRFBP-R2 block, NRP1-CendR mod, CRFBP-R2 agonist)
CCOP(=O)(OCC)/C(C#N)=C/c1cc(OC)ccc1OC	KLK7 zymogen act 42 | proKLK7 act conf 39 | EDANS-DABCYL int 39
COc1ccccc1CNc1ccc2c(c1)OC[C@H](CC(C)C)NS2(=O)=O	none (no result: CRFBP-R2 block, NRP1-CendR mod, CRFBP-R2 agonist)
COc1ccc(NC(=O)c2cc(C(=O)Nc3ccc(OC)cc3OC)cc([N+](=O)[O-])c2)c(OC)c1	CRFBP-R2 block 50.5
O=C(CCCN1C(=O)c2ccccc2C1=O)Oc1ccc(F)cc1	none
O=C(Nc1ccc(Br)cc1)OCCN1CCCC12CCC(c1ccccc1)CC2 (stereo not drawn)	none (no result: CRFBP-R2 block, NRP1-CendR mod, CRFBP-R2 agonist, KLK7 zymogen act)
CC(=O)Nc1cccc(NC(=S)Nc2cccc3ccccc23)c1	NRP1-CendR mod 30.3
CN(C)c1ccc(/C=C/C(=O)c2ccc(O)cc2)cc1	CRFBP-R2 agonist 156
O=C1CC(N2CCN(Cc3ccc4c(c3)OCO4)CC2)C(=O)N1c1cccc2ccccc12 (stereo not drawn)	none
